Data: ChEMBL document CHEMBL4371043, “Dynamic Generation of G-Quadruplex DNA Ligands by Target-Guided Combinatorial Chemistry on a Magnetic Nanoplatform” (J Med Chem, 2019)
The source made the active and inactive calls. No cut-off for these calls is given here.

What was measured:
Quadruplex DNA [1] = assay: Binding affinity to 6-FAM/TAMRA labeled cMYC G-quadruplex DNA (unknown origin) in potassium cacodylate buffer assessed as change in melting temperature at 1 uM at pH 7.4 by FRET-Based DNA melting assay; assay type: nucleic-acid assay
Procedure, shortened: (§1)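 FRET melting: FAM/TAMRA dual-labelled oligos (G4: TG4AG3TG4AG3TG4A2G2; duplex: CA5T5GCA5T5G) annealed at 400 nM in 60 mM potassium cacodylate pH 7.4 (95 °C 5 min, cool 0.1 °C/min). Melting run on 200 nM oligo ± 1 μM ligand; excitation 480 nm, emission 530 nm, 37–95 °C, 30 reads per °C. ΔTm versus ligand-free DNA.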

dsDNA [2] = assay: Binding affinity to 6-FAM/TAMRA labeled double stranded DNA (unknown origin) in potassium cacodylate buffer assessed as change in melting temperature at 1 uM at pH 7.4 by FRET-Based DNA melting assay; assay type: nucleic-acid assay; procedure, shortened: as §1
Quadruplex DNA [3] = assay: Binding affinity to cMYC G-quadruplex DNA (unknown origin) in tris-KCL buffer by fluorimetric titration assay; assay type: nucleic-acid assay
Procedure, shortened: (§2)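 Fluorimetric titration: unlabelled pre-folded G4 (TG4AG3TG4AG3TG4A2G2) or duplex (CA5T5GCA5T5G) DNA added stepwise to 0.25 μM ligand in filtered, degassed 100 mM Tris·KCl pH 7.4; 25 °C, 1 cm quartz cuvette, excitation 300 nm. Apparent Kd from fitting emission intensity against [DNA] to a one-site Hill equation.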

dsDNA [4] = assay: Binding affinity to double stranded DNA (unknown origin) in tris-KCL buffer by fluorimetric titration assay; assay type: nucleic-acid assay; procedure, shortened: as §2
Quadruplex DNA [5] = assay: Displacement thiazole orange from cMYC G-quadruplex DNA (unknown origin) in tris-KCL buffer after 30 mins by FID assay; assay type: nucleic-acid assay
Procedure, shortened: (§3)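 Thiazole orange displacement: pre-folded G4 or duplex DNA (0.25 μM) with TO (0.50 μM) in 100 mM Tris–KCl pH 7.4, 30 min rt; compound added stepwise, 3 min equilibration each, spectra excited at 501 nm. Percent TO displaced = 100 − (FA×100/FA0) from emission area; DC50 read from displacement-versus-concentration plot.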

dsDNA [6] = assay: Displacement thiazole orange from double stranded DNA (unknown origin) in tris-KCL buffer after 30 mins by FID assay; assay type: nucleic-acid assay; procedure, shortened: as §3
HeLa [7] = assay: Cytotoxicity against human HeLa cells assessed as reduction in cell viability after 24 hrs by XTT assay; assay type: functional, cell-based
Procedure, shortened: (§4)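 XTT viability: HeLa (DMEM), A549 (Ham's F12K) or NKE (glutamine-supplemented RPMI 1640), all with 10% FBS, 37 °C, 5% CO2; 10^4–10^5 cells/well exposed to 0–50 μM compound for 24 h, in triplicate. XTT/PMS added 2 h at 37 °C; absorbance 450 nm; viability as percent of untreated control.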

A549 = assay: Cytotoxicity against human A549 cells assessed as reduction in cell viability after 24 hrs by XTT assay; assay type: functional, cell-based; settings: A549, 24 h; procedure, shortened: as §4
[8] = Cytotoxicity against human NKE cells assessed as reduction in cell viability after 24 hrs by XTT assay; assay type: cell-based; procedure, shortened: as §4
Quadruplex DNA [9] = assay: Binding affinity to cMYC G-quadruplex DNA G to A mutant promoter sequence (unknown origin) transfected in human Hela cells assessed as reduction in c-MYC promoter-linked expression at 1.5 uM incubated for 36 hrs by dual-luciferase reporter gene assay relative to control; assay type: cell-based; settings: in the assay text read “wild-type promoter sequence” for “G to A mutant promoter sequence”
Procedure, shortened: (§5)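 Dual luciferase in HeLa: 0.2 μg c-MYC Del4 firefly reporter (wild-type or G-to-A mutant G-rich region) co-transfected with 30 ng pRL-TK Renilla control, Lipofectamine 2000, serum-free DMEM; after 8 h switched to complete medium with ligand at 1 or 1.5 μM. Lysed at 36 h; firefly activity normalised to Renilla.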

Quadruplex DNA [10] = assay: Binding affinity to 6-FAM/TAMRA labeled cMYC G-quadruplex DNA (unknown origin) in potassium cacodylate buffer assessed as change in melting temperature at 1 uM at pH 7.4 in presence of 1 to 200 equiv calf thymus DNA by FRET-Based DNA melting assay; assay type: nucleic-acid assay
Procedure, shortened: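 Competition FRET melting: 0.2 μM FAM/TAMRA-labelled c-MYC G4 oligo with 1 μM ligand plus unlabelled calf-thymus duplex DNA at 1–200 equivalents of G4; ΔTm followed (excitation 480 nm, emission 530 nm, 37–95 °C ramp).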

Quadruplex DNA [11] = assay: Effect on native parallel topology of cMYC G-quadruplex DNA (unknown origin) assessed as formation of positive band at 260 nm up to 10 equiv concentration by CD spectroscopy; assay type: nucleic-acid assay
Quadruplex DNA [12] = assay: Effect on native parallel topology of cMYC G-quadruplex DNA (unknown origin) assessed as formation of negative band at 240 nm up to 10 equiv concentration by CD spectroscopy; assay type: nucleic-acid assay
Quadruplex DNA [13] = assay: Binding affinity to cMYC G-quadruplex DNA (unknown origin) assessed as increase in emission intensity at 0.25 uM in presence of increasing concentration of DNA by fluorimetric titration relative to control; assay type: nucleic-acid assay; procedure, shortened: as §2
dsDNA [14] = assay: Binding affinity to double stranded DNA (unknown origin) assessed as increase in emission intensity at 0.25 uM by fluorimetric titration relative to control; assay type: nucleic-acid assay; procedure, shortened: as §2
Quadruplex DNA [15] = assay: Binding affinity to wild type cMYC G-quadruplex DNA promoter sequence (unknown origin) transfected in human Hela cells assessed as reduction in c-MYC promoter-linked expression at 1 uM incubated for 36 hrs by dual-luciferase reporter gene assay relative to control; assay type: cell-based; procedure, shortened: as §5
Quadruplex DNA [16] = assay: Binding affinity to wild type cMYC G-quadruplex DNA promoter sequence (unknown origin) transfected in human Hela cells assessed as reduction in c-MYC promoter-linked expression at 1.5 uM incubated for 36 hrs by dual-luciferase reporter gene assay relative to control; assay type: cell-based; procedure, shortened: as §5
Quadruplex DNA [17] = assay: Binding affinity to cMYC G-quadruplex DNA in human HeLa cells assessed as reduction in cMYC protein expression after 24 hrs by Western blot analysis; assay type: cell-based
Procedure, shortened: (§6)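 Western blot, HeLa: 24 h ligand exposure at 1.0, 1.5 or 2.0 μM; lysis in 20 mM Tris/100 mM NaCl/1 mM EDTA/0.5% Triton X-100, protein by Folin-Lowry; 70 μg on 12% SDS-PAGE, nitrocellulose, 4% BSA block; rabbit anti-c-MYC and mouse anti-GAPDH overnight at 4 °C, HRP secondaries 2 h; bands quantified densitometrically.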

Quadruplex DNA [18] = assay: Binding affinity to cMYC G-quadruplex DNA in human HeLa cells assessed as reduction in cMYC protein expression at 1 uM after 24 hrs by Western blot analysis relative to control; assay type: cell-based; procedure, shortened: as §6
Quadruplex DNA [19] = assay: Binding affinity to cMYC G-quadruplex DNA in human HeLa cells assessed as reduction in cMYC protein expression at 1.5 uM after 24 hrs by Western blot analysis relative to control; assay type: cell-based; procedure, shortened: as §6
Quadruplex DNA [20] = assay: Binding affinity to cMYC G-quadruplex DNA in human HeLa cells assessed as reduction in cMYC protein expression at 2 uM after 24 hrs by Western blot analysis relative to control; assay type: cell-based; procedure, shortened: as §6
[21] = Drug level in human HeLa cell nucleus at 0.5 uM measured after overnight incubation by NucRed647-staining based confocal microscopy; assay type: ADME, subcellular
Procedure, shortened: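 Confocal: HeLa on coverslips treated overnight with 0.5 μM ligand, fixed 12 min in 1:1 acetone/methanol at −20 °C, nuclei stained with NucRed 647 Live 10 min in the dark; ligand localisation imaged by confocal laser scanning.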

Quadruplex DNA [22] = assay: Binding affinity to cMYC G-quadruplex DNA in human HeLa cells assessed as induction of DNA damage by measuring increase in gammaH2AX foci at 1 to 2 uM measured after overnight incubation by alexafluor-647-based flow cytometry; assay type: cell-based
Procedure, shortened: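 γH2AX flow cytometry: HeLa treated overnight with 1 or 2 μM ligand, trypsinised, fixed in 1% paraformaldehyde 30 min rt, permeabilised with 0.03% saponin 20 min, then stained 3 h with Alexa Fluor 647 anti-γH2AX (1:100 in PBS + 0.1% FBS).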

Quadruplex DNA [23] = assay: Binding affinity to cMYC G-quadruplex DNA (unknown origin) assessed as induction of red shift at 0.25 uM in presence of increasing concentration of DNA by fluorimetric titration relative to control; assay type: nucleic-acid assay; procedure, shortened: as §2
Quadruplex DNA [24] = assay: Binding affinity to cMYC G-quadruplex DNA G to A mutant promoter sequence (unknown origin) transfected in human Hela cells assessed as reduction in c-MYC promoter-linked expression at 1 to 1.5 uM incubated for 36 hrs by dual-luciferase reporter gene assay relative to control; assay type: cell-based; procedure, shortened: as §5
HeLa [25] = assay: Effect on GAPDH protein expression in human HeLa cells at 1 to 2 uM after 24 hrs by Western blot analysis relative to control; assay type: ADME, cell-based; procedure, shortened: as §6
Quadruplex DNA [26] = assay: Binding affinity to cMYC G-quadruplex DNA (unknown origin) assessed as reduction in fluorescence intensity at 0.25 uM by fluorimetric titration relative to control; assay type: nucleic-acid assay; procedure, shortened: as §2
dsDNA [27] = assay: Binding affinity to double stranded DNA (unknown origin) assessed as reduction in fluorescence intensity at 0.25 uM by fluorimetric titration relative to control; assay type: nucleic-acid assay; procedure, shortened: as §2

Row | Compound | ΔTm (Quadruplex DNA [1]) [°C] | ΔTm (dsDNA [2]) [°C] | Kd (Quadruplex DNA [3]) [µM] | DC50 (Quadruplex DNA [5]) [µM] | DC50 (dsDNA [6]) [µM] | IC50 (HeLa [7]) [µM] | IC50 (A549) [µM] | IC50 [8] [µM] | also measured
1 | COc1ccc(-c2ccc3c(c2)c2cc(CNc4ccc(O)cc4)ccc2n3CCCN(C)C)cc1 | 0.7 | 1.9 |  |  |  |  |  |  | 
2 | CCCCNCc1ccc2c(c1)c1cc(-c3ccc(OC)cc3)ccc1n2CCCN(C)C | 13.6 | 9.5 | 5.72 | 8.01 | > 30 | 2 | 4.3 | > 50 | Kd (dsDNA [4]): 6.63 µM; inhibition (Quadruplex DNA [9]): 14%
3 | COc1ccc(-c2ccc3c(c2)c2cc(CNc4ccc([N+](=O)[O-])cc4)ccc2n3CCCN(C)C)cc1 | 3.4 | 2.4 |  |  |  |  |  |  | 
4 | COc1ccc(-c2ccc3c(c2)c2cc(CNC4CC4)ccc2n3CCCN(C)C)cc1 | 3.5 | 1.1 |  |  |  |  |  |  | 
5 | COc1ccc(-c2ccc3c(c2)c2cc(CNc4ccc(OCCCN(C)C)cc4)ccc2n3CCCN(C)C)cc1 | 23.4 | 0.58 | 1.08 | 2.25 | > 30 | 2.5 | 6.4 | > 50 | Activity (Quadruplex DNA [10]): Active; Activity (Quadruplex DNA [11]): inactive; Activity (Quadruplex DNA [12]): inactive; fold change (FC) (Quadruplex DNA [13]): 4.4; Activity (dsDNA [14]): inactive; inhibition (Quadruplex DNA [15]): 31%; inhibition (Quadruplex DNA [16]): 45%; inhibition (Quadruplex DNA [17]): Dose-dependent effect; inhibition (Quadruplex DNA [18]): 27%; inhibition (Quadruplex DNA [19]): 57%; inhibition (Quadruplex DNA [20]): 65%; Drug uptake [21]: Active; Activity (Quadruplex DNA [22]): Active; Activity (Quadruplex DNA [23]): Active; Activity (Quadruplex DNA [24]): inactive; Activity (HeLa [25]): Non-Toxic
6 | COc1ccc(-c2ccc3c(c2)c2cc(CNc4ccc(C#CCN(C)C)cc4)ccc2n3CCCN(C)C)cc1 | 5 | 3.79 |  |  |  |  |  |  | 
7 | C#CCNCc1ccc2c(c1)c1cc(-c3ccc(OC)cc3)ccc1n2CCCN(C)C | 11.8 | 8.5 | 7.17 | > 25 | > 30 | 11.5 | > 25 | > 50 | Kd (dsDNA [4]): 7.03 µM; fold change (FC) (Quadruplex DNA [26]): 1.5; fold change (FC) (dsDNA [27]): 1.5; Activity (Quadruplex DNA [24]): inactive
8 | COc1ccc(-c2ccc3c(c2)c2cc(CNc4ccc(Br)cc4C)ccc2n3CCCN(C)C)cc1 | 3.3 | 0.44 |  |  |  |  |  |  | 
9 | COc1ccc(-c2ccc3c(c2)c2cc(CNc4nccs4)ccc2n3CCCN(C)C)cc1 | 3.2 | 1.15 |  |  |  |  |  |  | 
10 | COc1ccc(-c2ccc3c(c2)c2cc(CNCCCN(C)C)ccc2n3CCCN(C)C)cc1 | 5.3 | 7.2 |  |  |  |  |  |  | 
